Measured values taken from ChEMBL document CHEMBL3526046, “The role of aldehyde oxidase and xanthine oxidase in the biotransformation of a novel negative allosteric modulator of metabotropic glutamate receptor subtype 5” (Drug Metab Dispos, 2012).

Tests used:
[1] = Drug level in cynomolgus monkey hepatic S9 fraction treated with 25 uM VU0409106 by LC-UV-MS analysis; format: ADME, tissue-based, Macaca fascicularis, Liver
Outline: (§1)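 Hepatic S9 (5 mg/ml) in 0.1 M potassium phosphate pH 7.4 with 3 mM MgCl2 and 25 µM substrate, 37°C, 1 h under ambient oxygen; NADPH (2 mM) added in select runs. Reactions started by adding substrate. Protein precipitated with 2 volumes MeCN and the supernatant dried under nitrogen, reconstituted in 85:15 10 mM ammonium formate (pH 4.1)-MeCN, then analysed by LC-MS.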

Hepatocyte [2] = test: Drug level in human cryopreserved hepatocytes treated with 25 uM VU0409106 by LC-MS/MS analysis in presence of 1-ABT pan-450 inactivator; format: ADME, cell-based
Outline: (§2)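 Pooled cryopreserved hepatocytes (2 × 10^6 cells/ml) in Krebs-Henseleit buffer, 25 µM substrate, 37°C for 4 h. Rat donors were 14 males, cynomolgus 4 males, human 20 mixed gender. Cells precipitated with 2 volumes MeCN, centrifuged at 4°C; supernatant dried under nitrogen, reconstituted in 15% aqueous MeCN for LC-MS.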

[3] = Drug level in cynomolgus monkey cryopreserved hepatocytes treated with 25 uM VU0409106 by LC-MS/MS analysis; format: ADME, cell-based, Macaca fascicularis, Hepatocyte; outline: as §2
Hepatocyte [4] = test: Drug level in Sprague-Dawley rat cryopreserved hepatocytes treated with 25 uM VU0409106 by LC-UV-MS analysis; format: ADME, cell-based
Plasma [5] = test: Retention time in Sprague-Dawley rat plasma treated with 56.6 mg/kg, ip VU0409106 single dose; format: ADME, organism-based; parameters: dose 56.6 mg/kg, route intraperitoneal; settings: in vivo
Outline: (§3)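 Male Sprague-Dawley rats given a single intraperitoneal dose of 56.6 mg/kg. Plasma extracted with 2 volumes acetonitrile and centrifuged; metabolites profiled by LC-MS/MS.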

Hepatocyte [6] = test: Drug level in human cryopreserved hepatocytes treated with 25 uM VU0409106 by LC-MS/MS analysis; format: ADME, cell-based; outline: as §2
Plasma [7] = test: Drug level in Sprague-Dawley rat plasma treated with 56.6 mg/kg, ip VU0409106 single dose by LC-MS/MS analysis; format: ADME, organism-based; parameters: dose 56.6 mg/kg, route intraperitoneal; settings: in vivo; outline: as §3
[8] = Drug level in human hepatic S9 fraction treated with 25 uM VU0409106 by LC-UV-MS analysis; format: ADME, tissue-based, Liver; outline: as §1
Hepatocyte [9] = test: Drug level in Sprague-Dawley rat cryopreserved hepatocytes treated with 25 uM VU0409106 by LC-MS/MS analysis in presence of 1-ABT pan-450 inactivator; format: ADME, cell-based
[10] = Intrinsic clearance in cynomolgus monkey cryopreserved hepatocytes at 1 uM; format: ADME, cell-based, Macaca fascicularis, Hepatocyte
Outline: (§4)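 Hepatocyte depletion assay at 2 × 10^6 cells/ml, 37°C, ambient oxygen. Aliquots taken at 0, 15, 30, 60 and 120 min, quenched in ice-cold MeCN containing internal standard, analysed by LC-MS/MS in triplicate. Intrinsic clearance estimated by the substrate depletion method.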

[11] = Intrinsic clearance in Sprague-Dawley rat hepatic cytosol at 1 uM; format: ADME, tissue-based, Liver
Outline: (§5)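 Substrate depletion at 1 µM in 0.1 M potassium phosphate pH 7.4, S9 2.5 mg/ml or cytosol 1 mg/ml, ± NADPH 1 mM, 37°C. Sampled at 0, 3, 7, 15, 25 and 45 min, quenched in cold MeCN with internal standard, analysed by LC-MS/MS in triplicate. CLint scaled using 120.7 mg S9 or 80.7 mg cytosol protein.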

[12] = Drug metabolism in human cryopreserved hepatocytes assessed as 3-(2,4-dioxo-1,2,3,4-tetrahydropyrimidin-5-yloxy)-5-fluoro-N-(thiazol-2-yl)benzamide at 25 uM by LC-MS/MS analysis; format: ADME, cell-based, Hepatocyte; outline: as §2
[13] = Volume of distribution at steady state in Sprague-Dawley rat at 1 mg/kg, iv administered as single dose; format: ADME, organism-based; parameters: dose 1 mg/kg, route intravenous; settings: in vivo, read-out: Vdss
Outline: (§6)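 Cannulated male Sprague-Dawley rats dosed at 1 mg/kg through a jugular catheter in 10% ethanol/70% PEG400/20% saline. Carotid blood drawn at 0.033 to 24 h into chilled EDTA tubes; plasma stored at -80°C. Parameters derived by noncompartmental analysis.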

[14] = Effective half life in Sprague-Dawley rat at 1 mg/kg, iv administered as single dose; format: ADME, organism-based; parameters: dose 1 mg/kg, route intravenous; settings: in vivo; outline: as §6
[15] = Inhibition of group 1 mGluR (unknown origin); parameters: species or system Homo sapiens
[16] = Drug metabolism in human cryopreserved hepatocytes assessed as hydroxylated pyrimidine metabolite formation at 25 uM by LC-MS/MS analysis in presence of 1-ABT pan-450 inactivator; format: ADME, cell-based, Hepatocyte; outline: as §2
[17] = Drug metabolism in Sprague-Dawley rat hepatic S9 fraction assessed as 3-fluoro-N-(4-methylthiazol-2-yl)-5-(6-oxo-1,6-dihydropyrimidin-5-yloxy)benzamide at 25 uM by LC-MS/MS analysis; format: ADME, Liver; settings: s9, 25 µM
[18] = Drug metabolism in human cryopreserved hepatocytes assessed as hydroxylated thiazole metabolite formation at 25 uM by LC-MS/MS analysis in presence of 1-ABT pan-450 inactivator; format: ADME, cell-based, Hepatocyte; outline: as §2
[19] = Plasma clearance in Sprague-Dawley rat at 1 mg/kg, iv administered as single dose; format: ADME, organism-based; parameters: dose 1 mg/kg, route intravenous; outline: as §6
[20] = Drug metabolism in Sprague-Dawley rat cryopreserved hepatocytes assessed as hydroxylated thiazole metabolite formation at 25 uM by LC-MS/MS analysis in presence of 1-ABT pan-450 inactivator; format: ADME, cell-based, Hepatocyte; outline: as §2
Plasma [21] = test: Drug metabolism in Sprague-Dawley rat plasma assessed as hydroxylated pyrimidine metabolite formation at 56.6 mg/kg, ip single dose by LC-MS/MS analysis; format: ADME, organism-based; parameters: dose 56.6 mg/kg, route intraperitoneal; settings: in vivo; outline: as §3
[22] = Intrinsic clearance in cynomolgus monkey hepatic S9 fraction at 1 uM in presence of NADPH; format: ADME, tissue-based, Macaca fascicularis, Liver; outline: as §5
[23] = Intrinsic clearance in human hepatic S9 fraction at 1 uM in presence of NADPH; format: ADME, tissue-based, Liver; outline: as §5
[24] = Intrinsic clearance in human cryopreserved hepatocytes at 1 uM; format: ADME, cell-based, Hepatocyte; outline: as §4
[25] = Intrinsic clearance in cynomolgus monkey hepatic S9 fraction at 1 uM; format: ADME, tissue-based, Macaca fascicularis, Liver; outline: as §5
Plasma [26] = test: Drug metabolism in Sprague-Dawley rat plasma assessed as hydroxylated thiazole metabolite formation at 56.6 mg/kg, ip single dose by LC-MS/MS analysis; format: ADME, organism-based; parameters: dose 56.6 mg/kg, route intraperitoneal; settings: in vivo; outline: as §3
[27] = Plasma clearance in cynomolgus monkey at 1 mg/kg, iv administered as single dose; format: ADME, organism-based, Macaca fascicularis; parameters: dose 1 mg/kg, route intravenous
Outline: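 Male cynomolgus monkeys (n = 2, about 3 kg) given 1 mg/kg i.v. via the saphenous vein in 10% ethanol/60% PEG400/30% isotonic saline. Femoral blood sampled from 0.033 to 24 h into chilled EDTA tubes; plasma kept at -80°C.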

[28] = Intrinsic clearance in Sprague-Dawley rat hepatic S9 fraction at 1 uM; format: ADME, tissue-based, Liver; outline: as §5
[29] = Drug metabolism in human hepatic S9 fraction assessed as 3-fluoro-N-(4-methylthiazol-2-yl)-5-(6-oxo-1,6-dihydropyrimidin-5-yloxy)benzamide at 1 uM by LC-MS/MS analysis; format: ADME, Liver; settings: s9, 1 µM
[30] = Drug metabolism in human cryopreserved hepatocytes assessed as 3-fluoro-N-(4-methylthiazol-2-yl)-5-(6-oxo-1,6-dihydropyrimidin-5-yloxy)benzamide at 25 uM by LC-MS/MS analysis; format: ADME, cell-based, Hepatocyte; outline: as §2
[31] = Inhibition of group 2 mGluR (unknown origin); parameters: species or system Homo sapiens
[32] = Drug metabolism in cynomolgus monkey hepatic S9 fraction assessed as 3-fluoro-N-(4-methylthiazol-2-yl)-5-(6-oxo-1,6-dihydropyrimidin-5-yloxy)benzamide at 1 uM by LC-MS/MS analysis; format: ADME, Macaca fascicularis, Liver; settings: s9, 1 µM
[33] = Drug metabolism in Sprague-Dawley rat hepatic S9 fraction assessed as 3-(2,4-dioxo-1,2,3,4-tetrahydropyrimidin-5-yloxy)-5-fluoro-N-(thiazol-2-yl)benzamide at 25 uM by LC-MS/MS analysis; format: ADME, Liver; settings: s9, 25 µM
[34] = Drug metabolism in Sprague-Dawley rat cryopreserved hepatocytes assessed as hydroxylated pyrimidine metabolite formation at 25 uM by LC-MS/MS analysis in presence of 1-ABT pan-450 inactivator; format: ADME, cell-based, Hepatocyte; outline: as §2
[35] = Inhibition of group 3 mGluR (unknown origin); parameters: species or system Homo sapiens
[36] = Intrinsic clearance in human hepatic cytosol at 1 uM; format: ADME, tissue-based, Liver; outline: as §5
[37] = Drug metabolism in human hepatic S9 fraction assessed as 3-(2,4-dioxo-1,2,3,4-tetrahydropyrimidin-5-yloxy)-5-fluoro-N-(thiazol-2-yl)benzamide at 1 uM by LC-MS/MS analysis; format: ADME, Liver; settings: s9, 1 µM
[38] = Intrinsic clearance in Sprague-Dawley rat cryopreserved hepatocytes at 1 uM; format: ADME, cell-based, Hepatocyte; outline: as §4
[39] = Intrinsic clearance in Sprague-Dawley rat hepatic S9 fraction at 1 uM in presence of NADPH; format: ADME, tissue-based, Liver; outline: as §5
[40] = Drug metabolism in cynomolgus monkey hepatic S9 fraction assessed as 3-(2,4-dioxo-1,2,3,4-tetrahydropyrimidin-5-yloxy)-5-fluoro-N-(thiazol-2-yl)benzamide at 1 uM by LC-MS/MS analysis; format: ADME, Macaca fascicularis, Liver; settings: s9, 1 µM
[41] = Drug level in Sprague-Dawley rat hepatic S9 fraction treated with 25 uM VU0409106 by LC-MS/MS analysis in presence of 100 uM allopurinol xanthine oxidase inhibitor; format: ADME, tissue-based, Liver; outline: as §1
[42] = Drug level in human hepatic S9 fraction treated with 25 uM VU0409106 by LC-MS/MS analysis in presence of 100 uM hydralazine aldehyde oxidase inhibitor; format: ADME, tissue-based, Liver; outline: as §1
[43] = Drug level in Sprague-Dawley rat hepatic S9 fraction treated with 25 uM VU0409106 by LC-UV-MS analysis; format: ADME, tissue-based, Liver; outline: as §1
[44] = Drug level in human hepatic S9 fraction treated with 25 uM VU0409106 by LC-MS/MS analysis in presence of 100 uM raloxifene aldehyde oxidase inhibitor; format: ADME, tissue-based, Liver; outline: as §1
[45] = Drug level in beagle dog hepatic S9 fraction treated with 25 uM VU0409106 by LC-MS/MS analysis; format: ADME, tissue-based, Canis lupus familiaris, Liver; outline: as §1
[46] = Drug level in Sprague-Dawley rat hepatic S9 fraction treated with 25 uM VU0409106 by LC-MS/MS analysis in presence of 100 uM hydralazine aldehyde oxidase inhibitor; format: ADME, tissue-based, Liver; outline: as §1
[47] = Drug level in Sprague-Dawley rat hepatic S9 fraction treated with 3-fluoro-N-(4-methylthiazol-2-yl)-5-(6-oxo-1,6-dihydropyrimidin-5-yloxy)benzamide by LC-MS/MS analysis in presence of 100 uM allopurinol xanthine oxidase inhibitor; format: ADME, tissue-based, Liver

## Cc1csc(NC(=O)c2cc(O)cc(Oc3c[nH]c(=O)[nH]c3=O)c2)n1
[1]
  Drug metabolism: metabolite_detected
Hepatocyte [2]
  Drug metabolism: metabolite_not_detected
[3]
  Drug metabolism: metabolite_detected
Hepatocyte [4]
  Drug metabolism: metabolite_detected
Plasma [5]
  Retention_time: 13.4 min
Hepatocyte [6]
  Drug metabolism: metabolite_detected
Plasma [7]
  Drug metabolism: metabolite_detected
[8]
  Drug metabolism: metabolite_detected
Hepatocyte [9]
  Drug metabolism: metabolite_not_detected

## Cc1csc(NC(=O)c2cc(F)cc(Oc3cncnc3)c2)n1
[10]
  CLint at 1 µM: 194 mL/min/kg
[11]
  CLint at 1 µM: 16 mL/min/kg
[12]
  Drug metabolism: metabolite_detected
[13]
  Vd: 0.81 L/kg
[14]
  half-life: < 15 min
[15]
  IC50: ≥ 10 µM
[16]
  Drug metabolism: metabolite_not_detected
[17]
  Drug metabolism: metabolite_detected
[18]
  Drug metabolism: metabolite_not_detected
[19]
  clearance: 43 mL/min/kg
[20]
  Drug metabolism: metabolite_not_detected
Plasma [21]
  Drug metabolism: metabolite_detected
[22]
  CLint at 1 µM: 37 mL/min/kg
[23]
  CLint at 1 µM: 15 mL/min/kg
[24]
  CLint at 1 µM: 6.9 mL/min/kg
[25]
  CLint at 1 µM: 34 mL/min/kg
Plasma [26]
  Drug metabolism: metabolite_detected
[27]
  clearance: 24 mL/min/kg
[28]
  CLint at 1 µM: 25 mL/min/kg
[29]
  Drug metabolism: metabolite_detected
[30]
  Drug metabolism: metabolite_detected
[31]
  IC50: ≥ 10 µM
Plasma [5]
  Retention_time: 14.5 min
[32]
  Drug metabolism: metabolite_detected
[33]
  Drug metabolism: metabolite_detected
[34]
  Drug metabolism: metabolite_not_detected
[35]
  IC50: ≥ 10 µM
[36]
  CLint at 1 µM: 3.7 mL/min/kg
[37]
  Drug metabolism: metabolite_detected
[38]
  CLint at 1 µM: 96 mL/min/kg
[39]
  CLint at 1 µM: 54 mL/min/kg
[40]
  Drug metabolism: metabolite_detected

## Cc1csc(NC(=O)c2cc(F)cc(Oc3cnc[nH]c3=O)c2)n1
[1]
  Drug metabolism: metabolite_detected
[41]
  Drug metabolism: metabolite_detected
[42]
  Drug metabolism: metabolite_not_detected
Hepatocyte [4]
  Drug metabolism: metabolite_detected
Plasma [5]
  Retention_time: 12.55 min
[43]
  Drug metabolism: metabolite_detected
Plasma [7]
  Drug metabolism: metabolite_detected
[8]
  Drug metabolism: metabolite_detected
[44]
  Drug metabolism: metabolite_not_detected
[45]
  Drug metabolism: metabolite_not_detected
[46]
  Drug metabolism: metabolite_not_detected

## Cc1csc(NC(=O)c2cc(F)cc(Oc3c[nH]c(=O)[nH]c3=O)c2)n1
[1]
  Drug metabolism: metabolite_detected
[41]
  Drug metabolism: metabolite_not_detected
[47]
  Drug metabolism: metabolite_not_detected
Hepatocyte [4]
  Drug metabolism: metabolite_detected
Plasma [5]
  Retention_time: 12.3 min
[43]
  Drug metabolism: metabolite_detected
Plasma [7]
  Drug metabolism: metabolite_detected
[8]
  Drug metabolism: metabolite_detected
